Shown are actives, neighbours in structure and some others; about 2.4% of the full set was active somewhere.
NR2E3 ag-1 – NR2E3 agonists in two-hybrid cells, primary screen, cell-based, luminescence, CHO-S, Gal4-NCOR/VP16-NR2E3; luciferase; actives 0.35% (n = 360,000); Photoreceptor-specific nuclear receptor (Homo sapiens), Q9Y5X4; inhibition of corepressor binding, % at 3.98 µM;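 active = inhibition above the mean of all tested compounds plus 3 SD, cut at about 70% in these data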;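 also: 0% = DMSO with NR2E3 transfected cells and 100% = cells lacking NR2E3 construct; higher means lower luciferase signal from less NR2E3 corepressor binding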
Target sequence (Q9Y5X4 whole entry, looked up, the tested form may be a part): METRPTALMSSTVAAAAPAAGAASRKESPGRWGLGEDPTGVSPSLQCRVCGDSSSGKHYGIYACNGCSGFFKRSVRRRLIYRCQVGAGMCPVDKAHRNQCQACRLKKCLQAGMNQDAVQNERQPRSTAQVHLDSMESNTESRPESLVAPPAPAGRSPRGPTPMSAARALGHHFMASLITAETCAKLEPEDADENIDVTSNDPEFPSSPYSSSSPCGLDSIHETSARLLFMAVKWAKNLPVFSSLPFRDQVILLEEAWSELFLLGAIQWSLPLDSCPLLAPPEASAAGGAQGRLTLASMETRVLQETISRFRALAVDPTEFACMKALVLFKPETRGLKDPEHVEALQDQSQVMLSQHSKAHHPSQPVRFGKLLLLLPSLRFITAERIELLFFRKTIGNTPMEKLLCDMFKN
697 NFkB inh – inhibitors of PMA/ionomycin-induced NF-kB reporter, 697 cells, primary screen, B-cell NF-kB inhibitor project, cell-based, luminescence, uHTS; inhibition, % at 4 µM; AID 435022, 2010; 697 B-cell NF-kB luciferase reporter, 16 h; actives 0.33% (n = 330,000); in the data active = inhibition above about 35%
NR2E3 ag-2 – inhibitors of NR2E3-RetCOR corepressor binding, primary screen, NR2E3 agonist project, biochemical, TR-FRET, GST-NR2E3, biotin-RetCOR; inhibition of corepressor binding, % at 4.78 µM; AID 2300, 2010; 1536-well; actives 0.12% (n = 320,000); Photoreceptor-specific nuclear receptor (Homo sapiens), Q9Y5X4;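 active = percent inhibition above the cutoff of mean plus 3 SD of all tested compounds, set per screening campaign, cut at about 20% in these data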;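 also: 0% = DMSO wells and 100% = biotin wells as full block of FRET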
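Material: NR2E3–RetCOR corepressor complex / Amount: 1.35 nM GST-NR2E3 / Medium: Tris pH 7.5 / Compound: single nominal compound dose of 4.8 µM / Incubation: 5 h at 4 °C / Technique: TR-FRET, Eu(K)-anti-GST donor, streptavidin-D2 acceptor, ex 340, em 617/671 nm / Read-out basis: percent loss of FRET ratio relative to control wells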
MPTP inh – mitochondrial permeability transition pore inhibitors, primary screen, biochemical, isolated mouse mitochondria, absorbance. Ca2+ swelling absorbance, 30 min. inhibition, % at 10 µM. actives 1.4% (n = 360,000). AID 602449, 2012;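 active = inhibition of 50% or more, scaled per plate between neutral and stimulator controls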;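 also: 0% = DMSO wells given calcium and 100% = 1 mM EGTA wells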
aDG glyco act – activators of alpha-DG glycosylation, primary screen, uHTS, Pro5-aDG cells, AlphaScreen | alpha-DG glycosylation AlphaScreen (IIH6); 0% Pro5, 100% B10-LARGE cell signal | activation, % at 10 µM | actives 0.22% (n = 360,000) | AID 624168, 2012;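 active = activation of at least 8% versus controls, or a plate z-score of at least 8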;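 also: Pro5 are CHO cells carrying HIG-tagged alpha-DG that lacks glycosylation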
Jurkat NFkB inh – inhibitors of induced NF-kB luciferase reporter, primary screen, TCR NF-kB activation inhibitor project, cell-based, luminescence, uHTS; Jurkat, PMA/ionomycin-induced NF-kB luciferase reporter; inhibition, % at 4 µM; actives 0.53% (n = 330,000); AID 435003, 2010; in the data active = inhibition above about 50%
MPTP counter – fluorescence retest of MPTP screen hits in isolated mitochondria, single concentration. shares compounds with MPTP inh. membrane potential, Rhodamine 123 fluorescence. actives 78% (n = 5,000). inhibition, % at 10 µM. AID 624504, 2012; in the data active = inhibition above about 22%;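 also: 0% = DMSO vehicle and 100% = positive control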
MPTP abs DR – mitochondrial permeability transition pore inhibitors, dose response, biochemical, absorbance, uHTS hits; shares compounds with MPTP inh; isolated mitochondria swelling; IC50, µM; actives 58% (n = 780); in the data active = IC50 below about 20 µM
MPTP counter DR – fluorescent counter-screen in isolated mitochondria, dose response, counter-screen for MPTP inhibitor project, biochemical, fluorescence, uHTS hits. shares compounds with MPTP inh. AID 651564, 2012. IC50, µM. actives 49% (n = 780). isolated mitochondria counterscreen, fluorescence read-out; in the data active = IC50 below about 80 µM
* = called active by the depositor; i = inactive; . = no result given; ! = a repeat was not active.

SMILES	NR2E3 ag-1	697 NFkB inh	NR2E3 ag-2	MPTP inh	aDG glyco act	Jurkat NFkB inh	MPTP counter	others
N#Cc1ccc(NC(=O)Nc2ccc(Oc3ccc(NC(=O)Nc4ccc(C#N)cc4)cc3)cc2)cc1	-8.4	-4.6	-2.1	15.5	0.0	21.8	.
Cc1nc(NCc2ccco2)c2cn[nH]c2n1	-9.7	.	.	-0.3	0.0	.	.
O=C(Nc1cccc(Cl)c1)OCCOC(=O)Nc1cccc(Cl)c1	-0.5	.	.	9.6	0.9	.	.
CS(=O)(=O)c1ccc2nc(NC(=O)Nc3cccc(Cl)c3)sc2c1	-77.2	-66.9	-5.3	88.6*	-0.1	-43.9	59.5*
COc1ccc(-c2cc(C(F)F)n3ncc(C(=O)Nc4cc(C)on4)c3n2)cc1	-7.4	1.1	0.8	2.7	-0.3	-19.0	.
CC1CCC(NC(=O)C2CCN(S(=O)(=O)c3cccc4nonc34)CC2)CC1 (stereo unspecified)	-14.2	14.5	-1.0	1.7	0.0	2.7	.
CCCOc1cc(N(CC)CC)ccc1/C=C(/C#N)c1nc2ccc(C)cc2[nH]1	-16.4	8.3	-6.1	78.2*	-0.2	-6.0	57.1*
O=C(Nc1cccc(Cl)c1)NC1(C(=O)NCc2cccs2)CCCCC1	-1.9	-1.7	2.2	81.0*	0.1	18.6	73.5*
CC(C)OCc1ccc(C(=O)N2CCN(CC(=O)N3CCCC3)CC2)cc1	-8.5	-11.7	.	-0.2	0.2	0.0	.
CC1CCCC(C)N1C(=O)CSc1nnc(COc2ccc(F)cc2)o1 (stereo unspecified)	-21.2	-15.2	-2.2	-3.5	-0.1	-1.3	.
O=[N+]([O-])c1ccc(N2CCN(Cc3ccccc3)CC2)s1	-4.6	-32.7	-5.0	0.4	-0.1	-15.5	.
CCOc1nc(NCCO)nc(Nc2ccccc2F)n1	-16.0	14.9	2.1	-1.2	-0.2	1.4	.
CN1C(=O)CSC1=Nc1ccc(F)cc1	21.2	-11.9	.	-0.6	0.1	-13.6	.
Cc1ccc(NC(=O)COC(=O)CSC(=S)N2CCOCC2)cc1	-25.0	3.4	1.0	-1.2	-0.1	9.7	.
O=C(c1ccccc1F)N1CCN(S(=O)(=O)c2ccc3c(c2)OCCO3)CC1	-22.5	6.2	-1.7	0.3	-0.1	11.0	.
Cc1snc(S(=O)(=O)/C(C#N)=N/Nc2ccc(C(F)(F)F)cc2)c1C#N	17.1	15.7	5.0	90.5*	-0.4	11.1	103.1*
O=C(NCC(=O)N1CCCCC1)c1ccc(Br)o1	-26.5	-28.9	-0.2	0.9	-0.2	-2.6	.
COc1cc(/C=N/Nc2snc(SC)c2C#N)cc(OC)c1OC	-23.1	-150.0	-0.4	72.8*	0.4	10.1	75.4*
CCOc1ccc(N=c2cc(-c3ccc(OC)cc3)oc3ccccc23)cc1	-99.0	7.5	0.8	37.4	-0.8	9.9	.
CCN(CC)CC(=O)Nc1ccc2c(c1)Nc1ccccc1CC2	-17.8	-12.2	-3.4	84.0*	2.5	24.2	-3.7	MPTP abs DR=10.5*;MPTP counter DR=66.3*
c1ccc(CNc2nc(N3CCN(Cc4ccccc4)CC3)nc3ccccc23)cc1	-6.1	-29.2	1.7	52.8*	1.3	8.0	80.6*
O=c1c(=O)n(CCO)n(CCO)c(=O)n1CCO	-6.4	.	.	-0.7	-0.1	.	.
CCOC(=O)C1C(c2ccc([N+](=O)[O-])cc2)C2C(=O)NN=C2CC1(C)O (stereo unspecified)	-13.4	3.9	0.7	1.0	0.5	6.8	.
COc1cc(CO)ccc1Oc1nc2ccccc2n2cnnc12	5.8	-10.3	1.1	1.1	0.0	-12.7	.
CC(C)(C)c1cc(C(=O)NNC(=O)Nc2cccc(Cl)c2)n(Cc2ccccc2)n1	4.2	6.7	5.0	71.2*	0.1	9.8	79.0*
SMILES	NR2E3 ag-1	697 NFkB inh	NR2E3 ag-2	MPTP inh	aDG glyco act	Jurkat NFkB inh	MPTP counter	others
O=C(/C=C/c1ccc([N+](=O)[O-])cc1)Nc1ncc([N+](=O)[O-])s1	-52.4	.	.	83.0*	0.2	.	62.7*
CN(CC(=O)Nc1cccc(F)c1)C(=O)c1cccc(S(=O)(=O)N2CCN(Cc3ccccc3)CC2)c1	22.0	.	.	0.9	1.1	.	.
O=C(CSc1ccc(C(F)(F)F)cc1[N+](=O)[O-])Nc1ccccc1	-21.2	-8.2	-0.9	59.0*	0.1	-51.5	60.9*
Cc1nc2ccccn2c1-c1ccnn1S(=O)(=O)c1ccc(F)cc1	31.3	-26.0	1.1	78.6*	2.0	19.9	48.3*
S=C1NC[C@H](Cc2cccc3ccccc23)N1CC1CCCCC1	15.2	-11.6	-1.8	1.0	0.5	4.1	.
Cn1c(=O)c2c(SCC(=O)N3CCCc4ccccc43)nc(CC(C)(C)C)nc2n(C)c1=O	-26.9	-36.8	5.4	62.5*	0.3	14.6	-6.6
O=C(Nc1cccc(C(F)(F)F)c1)c1cccnc1NCCc1ccccc1	-23.1	-11.8	0.8	80.1*	0.5	6.5	70.5*
Cc1ccc(OS(=O)(=O)c2ccc(N3C(=O)CCC3=O)cc2)cc1	-9.5	2.0	8.1	0.4	-0.1	6.9	.
CCN1C(=O)[C@H]2[C@@H](c3ccc(C)cc3)N3C(=O)N(c4ccc(C(F)(F)F)cc4)C(=O)[C@@]3(CC(C)C)[C@H]2C1=O	-8.6	8.9	-0.5	93.6*	0.5	-22.9	97.8*
CC(C)(C)OC(=O)N/N=C/c1cc(N=Nc2ccccc2)ccc1O	-16.2	-26.9	0.9	95.9*	-0.1	-3.6	68.8*
CNc1ccccc1C(C)(C)c1cc(-c2cc(C)cc(C)c2)no1	-12.0	12.5	-2.0	4.8	0.2	2.9	.
O=C1NC(=S)S/C1=C\c1cccc([N+](=O)[O-])c1	-19.4	.	.	82.3*	0.0	.	95.5*
Cc1cc(C(=O)CN2C(=O)c3ccccc3C2=O)c(C)n1Cc1cccs1	-109.3	-187.4	0.2	-1.6	0.5	1.8	.
CC(OC(=O)C1=COCCO1)C(=O)NC1CCCCC1C (stereo unspecified)	-22.2	-4.8	3.8	-2.5	0.0	-1.7	.
CN1CCN(CCCN2c3ccccc3Sc3ccc(C(F)(F)F)cc32)CC1	-4.0	-17.4	-0.6	90.8*!	4.2	-0.7	-19.6	MPTP abs DR=4.21*;MPTP counter DR=>80
